The source made the active and inactive calls. The rule behind the calls is not given here.

One data set deals with SK-N-SH. Nature of the data set: Antitumour activity against human SK-N-SH cells assessed as cell growth inhibition measured after 72 hrs by SRB assay. It is filed as functional, cell-based. In short, it runs like this: (§1)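 Exponentially growing cells trypsinized, seeded at 5 × 10^4 cells/mL in 96-well plates, cultured overnight, then exposed to compounds for 72 h. Cells fixed with 10% TCA 1 h, stained with SRB 15 min, dye dissolved in Tris-HCl, absorbance read; 50% growth-inhibitory concentration calculated.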

The next data set has as its system B16. Nature of the data set: Antitumour activity against mouse B16 cells assessed as cell growth inhibition measured after 72 hrs by SRB assay. Conditions: B16, 72 h. In kind it is functional, cell-based. In short, it runs like this: as §1
On the technique in general: Sulforhodamine B stains cellular protein and so reports cell mass.

In the next data set the test system is ECa-109 cell line. Nature of the data set: Antitumour activity against human EC109 cells assessed as cell growth inhibition measured after 72 hrs by SRB assay. In kind it is functional, cell-based. Particulars: ECa-109, 72 h. In short, it runs like this: as §1
A further data set has as its system MGC-803. The experiment in a line: Antitumour activity against human MGC803 cells assessed as cell growth inhibition measured after 72 hrs by SRB assay. Conditions: MGC-803, 72 h. In kind it is functional, cell-based. In short, it runs like this:
as §1

A further data set deals with A549. The experiment in a line: Antitumour activity against human A549 cells assessed as cell growth inhibition measured after 72 hrs by SRB assay. It is filed as functional, cell-based. Particulars: A549, 72 h. In short, it runs like this:
as §1

In another data set the test system is SMMC-7721. Nature of the data set: Antitumour activity against human SMMC7721 cells assessed as cell growth inhibition measured after 72 hrs by SRB assay. In kind it is functional, cell-based. Conditions: SMMC-7721, 72 h. In short, it runs like this: as §1
Another data set relates to HEK293. The experiment in a line: Cytotoxicity against human HEK293 cells measured after 48 to 72 hrs by MTT assay. It is filed as cell-based. In short, it runs like this:
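Cells seeded at 3 × 10^3 per well in 96-well plates, incubated overnight, then given fresh medium with a range of drug concentrations for 48 h or 72 h. MTT added (final 500 µg/mL) for 4 h, formazan dissolved in DMSO, absorbance at 570 nm; IC50 derived. Mean ± SD of 3 independent tests.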

The nature of data set [1]: Solubility of the compound in water. In kind it is physicochemical. Particulars: buffer.
For a further data set, the system named is Chorioallantoic membrane. Nature of the data set: Antiangiogenic activity in chicken chorioallantoic membrane assessed as reduction in neovascularization at 50 ug/ml measured after 72 hrs by CAM assay. It is filed as functional. Conditions: Gallus gallus. In short, it runs like this:
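Fertilized chicken eggs incubated 6 days at 37 °C; shell windowed and CAM treated (compounds and controls at […] as printed; saline vehicle control). Eggs re-incubated humidified; membranes fixed and harvested after 72 h. Angiogenesis scored by counting blood vessels and imaging neovascular zones; ten eggs per group.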

In general, IC50 refers to the concentration that inhibits the measured activity by half. Take `C[C@]12CC[C@@H]3c4cc(C(=O)/C=C/c5ccc(Cl)cc5)c(O)cc4CC[C@H]3[C@@H]1CC[C@@H]2O`: the half-inhibitory concentration (IC50) in the data set on SK-N-SH was found to be 15 µM; in the data set with B16 it was 15.3 µM; in the data set on ECa-109 cell line it was 14 µM; with MGC-803, 15.7 µM; in the data set on A549 it was 12.1 µM; in the data set on SMMC-7721, 44.9 µM.
Turning to `COc1cc2c(cc1O)CC[C@@H]1[C@@H]2CC[C@]2(C)C(=O)/C(=C/c3ccc(F)cc3)C[C@@H]12`, the IC50 stood at 27 µM in the data set on SK-N-SH; 16.8 µM with B16; 19.9 µM in the data set on ECa-109 cell line; 13.5 µM in the data set on MGC-803; 25.3 µM in the data set with A549; 8.2 µM in the data set on SMMC-7721. In the data set on HEK293, the IC50 came to 87.8 µM. For the same compound, the solubility entry in [1] is “Soluble”. The inhibition result with Chorioallantoic membrane was “Active”.
For `COc1cccc(/C=C/C(=O)c2cc3c(cc2O)CC[C@@H]2[C@@H]3CC[C@]3(C)[C@@H](O)CC[C@@H]23)c1`, the IC50 in the data set with SK-N-SH came out at 4.5 µM; in the data set with B16 it was 8.9 µM; in the data set on ECa-109 cell line it was 5.6 µM; in the data set with MGC-803 it was 4 µM; in the data set on A549, 5.5 µM; in the data set with SMMC-7721, 26.1 µM. Further, in the data set on HEK293, half-maximal inhibition (IC50) required 13.1 µM. In addition, the solubility result in data set [1] is on record as “Soluble”. Further, the inhibition result in the data set on Chorioallantoic membrane was “Active”.
As for `COc1cc2c(cc1O)CC[C@@H]1[C@@H]2CC[C@]2(C)C(=O)/C(=C/c3cc(OC)c(OC)c(OC)c3)C[C@@H]12`, the half-maximal inhibitory concentration (IC50) in the data set with SK-N-SH is 14.3 µM; with B16 it was 18.8 µM; in the data set with ECa-109 cell line it was 13.9 µM; in the data set on MGC-803, 18.7 µM; in the data set with A549 it was 14.5 µM; in the data set with SMMC-7721 it was 2.8 µM.
As to `C[C@]12CC[C@@H]3c4cc(C(=O)/C=C/c5cccc(Cl)c5)c(O)cc4CC[C@H]3[C@@H]1CC[C@@H]2O`, the IC50 stood at 10.3 µM in the data set with SK-N-SH; 12.4 µM in the data set with B16; 8.5 µM in the data set with ECa-109 cell line; 8 µM in the data set on MGC-803; 10.9 µM in the data set with A549; 6.3 µM with SMMC-7721.
For `COc1cc2c(cc1O)CC[C@@H]1[C@@H]2CC[C@]2(C)C(=O)/C(=C/c3cccc(Cl)c3)C[C@@H]12`, the IC50 in the data set with SK-N-SH amounted to 21 µM; with B16, 10.1 µM; in the data set on ECa-109 cell line it was 24.3 µM; with MGC-803, 12.3 µM; in the data set with A549, 22.6 µM; with SMMC-7721 it was 16.9 µM. The compound further registered an IC50 in the data set with HEK293 of 77.1 µM. For the same compound, the solubility entry in data set [1] is on record as “Soluble”. The inhibition entry in the data set on Chorioallantoic membrane was “Active”.
In the case of `C[C@]12CC[C@@H]3c4cc(C(=O)/C=C/c5ccc(OCc6ccccc6)cc5)c(O)cc4CC[C@H]3[C@@H]1CC[C@@H]2O`, the IC50 was greater than 128 µM with SK-N-SH; greater than 128 µM in the data set with B16; greater than 128 µM with ECa-109 cell line; greater than 128 µM in the data set on MGC-803; 52.6 µM in the data set with A549; greater than 128 µM with SMMC-7721. The compound also came in with an IC50 in the data set on HEK293 greater than 100 µM. In data set [1], the solubility result was “Soluble”. In addition, the inhibition entry in the data set on Chorioallantoic membrane was “Active”.
`COc1cc2c(cc1O)CC[C@@H]1[C@@H]2CC[C@]2(C)C(=O)/C(=C/c3cccc([N+](=O)[O-])c3)C[C@@H]12`: the IC50 worked out at 24.5 µM in the data set with SK-N-SH; 6.7 µM in the data set with B16; 23.3 µM in the data set on ECa-109 cell line; 12.7 µM with MGC-803; 21.2 µM in the data set on A549; 8.1 µM in the data set with SMMC-7721. For the same compound, the solubility entry in data set [1] was “Soluble”.
As for `COc1cc2c(cc1O)CC[C@@H]1[C@@H]2CC[C@]2(C)C(=O)/C(=C/c3ccc(Cl)cc3Cl)C[C@@H]12`, the IC50 came out at 17.8 µM in the data set with SK-N-SH; 16.5 µM in the data set with B16; 15.3 µM with ECa-109 cell line; 15.8 µM with MGC-803; 15.5 µM in the data set with A549; 1.7 µM in the data set with SMMC-7721.
With `COc1ccccc1/C=C/C(=O)c1cc2c(cc1O)CC[C@@H]1[C@@H]2CC[C@]2(C)[C@@H](O)CC[C@@H]12`, the IC50 in the data set with SK-N-SH was 22.2 µM; in the data set on B16, 16.5 µM; in the data set with ECa-109 cell line, 26.5 µM; in the data set on MGC-803 it was 9.8 µM; in the data set with A549 it was 5.9 µM; with SMMC-7721, 0.6 µM.
Turning to `C[C@]12CC[C@@H]3c4cc(C(=O)/C=C/c5ccccc5Cl)c(O)cc4CC[C@H]3[C@@H]1CC[C@@H]2O`, the IC50 in the data set on SK-N-SH turned out to be 16.4 µM; in the data set with B16, 15.9 µM; in the data set with ECa-109 cell line, 13.2 µM; in the data set on MGC-803 it was 8.3 µM; in the data set on A549, 15.5 µM; in the data set on SMMC-7721, 11.3 µM.
As to `COc1cc2c(cc1O)CC[C@@H]1[C@@H]2CC[C@]2(C)C(=O)/C(=C/c3cccc(OC)c3OC)C[C@@H]12`, the IC50 was 18.2 µM in the data set with SK-N-SH; 12.7 µM with B16; 10.5 µM in the data set on ECa-109 cell line; 18.3 µM with MGC-803; 20.4 µM in the data set with A549; 8.6 µM in the data set on SMMC-7721. The compound also had an IC50 in the data set on HEK293 of 51 µM. For the same compound, the solubility result in data set [1] is given as “Soluble”.
Regarding `C[C@]12CC[C@@H]3c4cc(C(=O)/C=C/c5ccc(Cl)cc5Cl)c(O)cc4CC[C@H]3[C@@H]1CC[C@@H]2O`, the IC50 turned out to be 22.7 µM in the data set with SK-N-SH; 13.1 µM in the data set with B16; 19.4 µM in the data set on ECa-109 cell line; 12.5 µM in the data set on MGC-803; 13.7 µM with A549; 14.5 µM in the data set on SMMC-7721.
Take `COc1ccc(/C=C/C(=O)c2cc3c(cc2O)CC[C@@H]2[C@@H]3CC[C@]3(C)[C@@H](O)CC[C@@H]23)cc1`: the IC50 in the data set on SK-N-SH came out at 18.9 µM; in the data set with B16, 17.4 µM; in the data set on ECa-109 cell line, 18.2 µM; with MGC-803, 12.2 µM; in the data set on A549, 8.6 µM; in the data set on SMMC-7721 it was 16.1 µM.
As to `COc1cc2c(cc1O)CC[C@@H]1[C@@H]2CC[C@]2(C)C(=O)/C(=C/c3ccccc3)C[C@@H]12`, the IC50 amounted to 22.4 µM with SK-N-SH; 17.8 µM with B16; 22.8 µM with ECa-109 cell line; 17.7 µM in the data set with MGC-803; 19.4 µM in the data set on A549; 17.2 µM in the data set with SMMC-7721.
`COc1cc2c(cc1O)CC[C@@H]1[C@@H]2CC[C@]2(C)C(=O)/C(=C/c3cc(F)cc(F)c3)C[C@@H]12`: the IC50 is 8 µM in the data set on SK-N-SH; 14.2 µM with B16; 16.2 µM in the data set on ECa-109 cell line; 10.7 µM with MGC-803; 15 µM in the data set with A549; 5.1 µM in the data set with SMMC-7721.
As to `COc1cc2c(cc1O)CC[C@@H]1[C@@H]2CC[C@]2(C)C(=O)/C(=C/c3ccc(S(C)(=O)=O)cc3)C[C@@H]12`, the IC50 in the data set on SK-N-SH came out at 20.5 µM; in the data set with B16, 7.7 µM; in the data set on ECa-109 cell line, 18.2 µM; in the data set with MGC-803, 10.5 µM; in the data set with A549, 5.9 µM; in the data set with SMMC-7721, 37.3 µM. In addition, the IC50 in the data set with HEK293 was greater than 100 µM.
Turning to `COc1cc2c(cc1O)CC[C@@H]1[C@@H]2CC[C@]2(C)C(=O)/C(=C/c3ccc(C)cc3)C[C@@H]12`, the IC50 in the data set on SK-N-SH was determined as 20.1 µM; in the data set on B16 it was 6 µM; in the data set on ECa-109 cell line it was 22.5 µM; in the data set on MGC-803, 20.5 µM; in the data set with A549, 53 µM; in the data set with SMMC-7721 it was 20.8 µM.
